Test results published in ChEMBL document CHEMBL2176964, “Small molecule inhibitors of Bacillus anthracis protective antigen proteolytic activation and oligomerization” (J Med Chem, 2012).
Calls of active or inactive are those of the source. No cut-off for these calls is given here.

Tests used:
[1] = target: Protective antigen (Bacillus anthracis) (UniProt P13423); assay: Inhibition of Bacillus anthracis Protective antigen-mediated cytotoxicity in human HT1080 cells by MTT assay in presence of fetal bovine serum; assay type: cell-based; conditions: HT-1080
Chain of Protective antigen (Bacillus anthracis) (P13423 whole entry): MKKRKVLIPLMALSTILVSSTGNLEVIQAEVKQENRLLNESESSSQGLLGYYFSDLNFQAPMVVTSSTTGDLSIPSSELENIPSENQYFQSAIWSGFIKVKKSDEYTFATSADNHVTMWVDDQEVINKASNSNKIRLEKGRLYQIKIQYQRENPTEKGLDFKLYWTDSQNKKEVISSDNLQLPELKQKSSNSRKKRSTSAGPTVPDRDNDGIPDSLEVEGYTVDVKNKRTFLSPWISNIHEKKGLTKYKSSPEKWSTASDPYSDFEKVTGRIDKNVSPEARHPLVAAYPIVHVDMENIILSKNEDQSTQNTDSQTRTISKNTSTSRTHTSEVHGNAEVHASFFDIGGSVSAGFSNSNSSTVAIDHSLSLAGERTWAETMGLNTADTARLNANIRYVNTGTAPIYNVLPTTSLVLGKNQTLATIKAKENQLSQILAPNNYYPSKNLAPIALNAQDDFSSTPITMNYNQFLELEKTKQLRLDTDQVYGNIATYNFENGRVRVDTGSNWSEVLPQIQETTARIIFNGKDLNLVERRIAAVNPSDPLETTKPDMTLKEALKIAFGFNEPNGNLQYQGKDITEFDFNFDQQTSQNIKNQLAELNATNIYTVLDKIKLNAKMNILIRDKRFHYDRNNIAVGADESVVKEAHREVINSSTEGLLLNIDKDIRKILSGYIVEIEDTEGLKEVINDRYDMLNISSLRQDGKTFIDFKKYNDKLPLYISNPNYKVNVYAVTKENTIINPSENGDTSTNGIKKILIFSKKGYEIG

[2] = target: Protective antigen (Bacillus anthracis) (UniProt P13423); assay: Inhibition of matrix metalloprotease activated Bacillus anthracis Protective antigen-mediated cytotoxicity in HT1080 cells at 100 uM compound co-treated for 5 hrs with antigen measured after 48 hrs by MTT assay in presence of FP59; assay type: cell-based; conditions: HT-1080
[3] = target: Protective antigen (Bacillus anthracis) (UniProt P13423); assay: Inhibition of Bacillus anthracis Protective antigen-mediated cytotoxicity in HT1080 cells at 100 uM compound co-treated for 5 hrs with antigen measured after 48 hrs by MTT assay in presence of FP59; assay type: cell-based; conditions: HT-1080
[4] = target: Protective antigen (Bacillus anthracis) (UniProt P13423); assay: Inhibition of Bacillus anthracis Protective antigen-mediated cytotoxicity in RAW264.7 cells at 100 uM compound co-treated for 5 hrs with antigen by MTT assay in presence of lethal factor; assay type: cell-based
[5] = target: Protective antigen (Bacillus anthracis) (UniProt P13423); assay: Inhibition of human furin-mediated Bacillus anthracis PA83 cleavage at 1 to 100 uM after 1 hr by Western blot analysis
Outline: (§1)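 Substrate at 100 nM (purified PA for PA83 cleavage; TGFα-PE38 with a furin-cleavable RKKR linker) was mixed with 1, 10 or 100 μM inhibitor, or 1% DMSO. Buffer: 50 mM Hepes pH 7.5, 2 mM CaCl2, 0.5 mM EDTA, 0.2% octyl glucoside. Soluble human furin was added at 1 nM final for 1 h at 37°C. The reaction was boiled in SDS dye, run on a 4–20% gel and blotted with anti-PA or anti-Pseudomonas exotoxin serum.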

[6] = target: Protective antigen (Bacillus anthracis) (UniProt P13423); assay: Inhibition of Bacillus anthracis Protective antigen-mediated cytotoxicity in RAW264.7 cells by MTT assay in presence of fetal bovine serum; assay type: cell-based
[7] = target: Protective antigen (Bacillus anthracis) (UniProt P13423); assay: Inhibition of Bacillus anthracis Protective antigen-mediated cytotoxicity in RAW264.7 cells at 100 uM compound co-treated for 5 hrs with antigen measured after 48 hrs by MTT assay in presence of FP59; assay type: cell-based
[8] = target: Protective antigen (Bacillus anthracis) (UniProt P13423); assay: Inhibition of Bacillus anthracis Protective antigen assessed as reduction in PA83 level in CHO C4 cells at 100 uM after 1 hr by Western blot analysis relative to untreated-control; assay type: cell-based
Homo sapiens = organism: Homo sapiens; assay: Inhibition of human furin-mediated TGFalpha-PE38 cleavage at 1 to 100 uM after 1 hr by Western blot analysis; outline: as §1
[9] = target: Protective antigen (Bacillus anthracis) (UniProt P13423); assay: Inhibition of Bacillus anthracis Protective antigen assessed as reduction in PA83 level in CHO C4 cells at 100 uM after 1 hr by Western blot analysis relative to untreated-control in presence of lethal factor; assay type: cell-based
[10] = target: Protective antigen (Bacillus anthracis) (UniProt P13423); assay: Inhibition of Bacillus anthracis Protective antigen assessed as reduction in PA63 level in CHO C4 cells at 100 uM after 1 hr by Western blot analysis relative to untreated-control; assay type: cell-based
[11] = target: Protective antigen (Bacillus anthracis) (UniProt P13423); assay: Inhibition of Bacillus anthracis Protective antigen-mediated cytotoxicity in RAW264.7 cells compound co-treated for 5 hrs with antigen by MTT assay in presence of lethal factor; assay type: cell-based
[12] = target: Protective antigen (Bacillus anthracis) (UniProt P13423); assay: Inhibition of Bacillus anthracis Protective antigen-mediated cytotoxicity in RAW264.7 cells at 10 uM compound co-treated for 5 hrs with antigen by MTT assay in presence of lethal factor; assay type: cell-based
HT-1080 [13] = assay: Cytotoxicity against human HT1080 cells at 10 to 100 uM by MTT assay; assay type: cell-based; conditions: ht-1080, 100 µM
Outline: (§2)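 Compound toxicity was measured in serum-free DMEM with 10 mM Hepes pH 7.3 and gentamicin at 37°C, by MTT read-out. There were two exposure schemes: a 5-h exposure, or a 54-h incubation in which the inhibitor was removed from the medium after 5 h. MTT cannot distinguish growth inhibition from toxicity.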

[14] = target: Protective antigen (Bacillus anthracis) (UniProt P13423); assay: Inhibition of Bacillus anthracis Protective antigen-mediated cytotoxicity in RAW264.7 cells at 3 uM compound co-treated for 5 hrs with antigen measured after 48 hrs by MTT assay in presence of FP59; assay type: cell-based
RAW264.7 [15] = assay: Cytotoxicity against mouse RAW264.7 cells at 10 to 100 uM by MTT assay; assay type: cell-based; conditions: raw264.7, 100 µM; outline: as §2
RAW264.7 [16] = assay: Cytotoxicity against mouse RAW264.7 cells compound incubated at 10 to 100 uM for extended period by MTT assay; assay type: cell-based; conditions: raw264.7, 100 µM; outline: as §2
HT-1080 [17] = assay: Cytotoxicity against human HT1080 cells compound incubated at 10 to 100 uM for extended period by MTT assay; assay type: cell-based; conditions: ht-1080, 100 µM; outline: as §2

`O=c1c(O)c(-c2ccc(O)c(O)c2)oc2cc(O)cc(O)c12` was tested, and the inhibition [1] was “inactive”, the inhibition [2] was “Active” and the inhibition [3] was “Active”. For the same compound, the inhibition [4] was “Active”, the inhibition [5] was “inactive” and the inhibition [6] was “inactive”. The inhibition [7] was “Active”, the inhibition [8] was “inactive” and the inhibition (Homo sapiens) was “inactive”. The inhibition [9] was “inactive” and the inhibition [10] was “inactive”.

In the case of `NC(=O)c1ccccc1NC(=O)c1cccc(C(=O)Nc2ccccc2C(N)=O)c1`, the inhibition [11] is reported as “Active”.

In the case of `NC(=O)c1ccccc1NC(=O)c1ccc(C(=O)Nc2ccccc2C(N)=O)cc1`, the inhibition [1] is reported as “inactive”, the inhibition [12] is reported as “Active” and the Activity (HT-1080 [13]) is reported as “Non-toxic”. The inhibition [5] was “inactive”, the inhibition [14] was “Active” and the inhibition [6] was “inactive”. The Activity (RAW264.7 [15]) was “Non-toxic”, the inhibition [8] was “inactive” and the inhibition (Homo sapiens) was “inactive”. For the same compound, the inhibition [9] was “inactive” and the inhibition [10] was “Active”.

With `Oc1ccccc1/C=N/c1ccc(Cc2ccc(/N=C/c3ccccc3O)c(O)c2)cc1O` the inhibition [1] was “inactive”, the inhibition [12] was “Active” and the inhibition [5] was “Active”. The inhibition [14] was “Active”, the inhibition [6] was “inactive” and the inhibition [8] was “inactive”. The inhibition (Homo sapiens) was “inactive”, the inhibition [9] was “inactive” and the Activity (RAW264.7 [16]) was “Toxic”. For the same compound, the Activity (HT-1080 [17]) was “Toxic” and the inhibition [10] was “Active”.
